Active and inactive are the calls of the source. The rule behind the calls is not given here.
How the values were obtained:
[1] = Phototoxicity against mouse S37 cells implanted in F1 mouse assessed as tumor growth inhibition at 5 mg/kg, iv preincubated for 30 mins with subsequent 150 J/cm2 irradiation measured on day 8 post irradiation relative to control; assay type: functional; conditions: S37, light or radiation study, read-out: TGI
Summary of the method: (§1)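 S37 sarcoma mice treated on day 7 of tumor growth with compound iv; tumors 140–160 mm3 beforehand, droperidol 0.25 mg ip as anesthetic. LED irradiation at 800 ± 21 nm, 100 mW/cm2, 150 J/cm2, given 15 or 30 min after dosing. Controls got iv 0.9% NaCl. Volume = d1×d2×d3×0.52; TGI = […]×100%.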

[2] = Phototoxicity against mouse S37 cells implanted in F1 mouse assessed as tumor growth inhibition at 5 mg/kg, iv preincubated for 30 mins with subsequent 150 J/cm2 irradiation measured on day 11 post irradiation relative to control; assay type: functional; conditions: S37, light or radiation study, read-out: TGI; summary of the method: as §1
[3] = Phototoxicity against mouse S37 cells implanted in F1 mouse assessed as tumor growth inhibition at 5 mg/kg, iv preincubated for 30 mins with subsequent 150 J/cm2 irradiation measured on day 18 post irradiation relative to control; assay type: functional; conditions: S37, light or radiation study, read-out: TGI; summary of the method: as §1
[4] = Phototoxicity against mouse S37 cells implanted in F1 mouse assessed as tumor growth inhibition at 5 mg/kg, iv preincubated for 30 mins with subsequent 150 J/cm2 irradiation measured on day 20 post irradiation relative to control; assay type: functional; conditions: S37, light or radiation study, read-out: TGI; summary of the method: as §1
[5] = Phototoxicity against rat Sarcoma M1 cells implanted in rat assessed as volume of tumor necrotic zones at 2.5 mg/kg, ip administered as single dose on day 11 after inoculation followed by 300 J/cm2 irradiation after 2.5 to 3 hrs measured on day 1 post photodynamic therapy (reference value: 32 +/- 6 %); assay type: functional
Summary of the method: (§2)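 Rat M1 sarcoma was implanted subcutaneously in the left thigh, with randomisation on day 10. A single 2.5 mg/kg ip dose was given on day 11, then 810 nm laser (0.51 W/cm2, 300 J/cm2, 10 min) after 2.5−3 h. Tumours were sectioned on days 1, 3 and 12 after PDT (controls days 12, 14, 23), five animals per point. Parenchyma and necrotic zone volumes were estimated on hematoxylin and eosin staining.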

[6] = Phototoxicity against rat Sarcoma M1 cells implanted in rat assessed as mitotic index at 2.5 mg/kg, ip administered as single dose on day 11 after inoculation followed by 300 J/cm2 irradiation after 2.5 to 3 hrs measured on day 1 post photodynamic therapy (reference value: 1.9 +/- 0.2 %); assay type: functional
Summary of the method: (§3)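 Rats with M1 sarcoma implanted subcutaneously in the left thigh were randomized on day 10, 25 per group. Single ip dose of 2.5 mg/kg on day 11; laser irradiation 2.5–3 h later at 810 nm, 0.51 W/cm2, 300 J/cm2, 10 min over a 1.5 cm field. Five rats sampled per time point for H&E histology, PCNA immunohistochemistry (1:200) and tumor volume. Untreated controls; Student's test, p < 0.05.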

[7] = Phototoxicity against rat Sarcoma M1 cells implanted in rat assessed as apoptotic index at 2.5 mg/kg, ip administered as single dose on day 11 after inoculation followed by 300 J/cm2 irradiation after 2.5 to 3 hrs measured on day 1 post photodynamic therapy (reference value: 0.29 +/- 0.02 %); assay type: functional; summary of the method: as §3
[8] = Phototoxicity against rat Sarcoma M1 cells implanted in rat assessed as volume of PCNA-positive cells in tumor parenchyma at 2.5 mg/kg, ip administered as single dose on day 11 after inoculation followed by 300 J/cm2 irradiation after 2.5 to 3 hrs measured on day 3 post photodynamic therapy (reference value: 81 +/- 3%); assay type: functional
Summary of the method: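 Female rats bearing subcutaneous M1 sarcoma in the left thigh were randomised on day 10. They received 2.5 mg/kg ip on day 11. Laser irradiation (810 nm, 0.51 W/cm2, 300 J/cm2, 1.5 cm field, 10 min) followed 2.5−3 h later. PCNA-positive parenchyma was scored by immunohistochemistry (mouse anti-PCNA PC10, 1:200, biotin−extravidin−peroxidase) on post-PDT days 1, 3 and 12, with five animals per time point.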

[9] = Phototoxicity against rat Sarcoma M1 cells implanted in rat assessed as tumor volume at 2.5 mg/kg, ip administered as single dose on day 11 after inoculation followed by 300 J/cm2 irradiation after 2.5 to 3 hrs measured on day 12 post photodynamic therapy (reference value: 12 +/- 3 mm3); assay type: functional; summary of the method: as §3
[10] = Phototoxicity against rat Sarcoma M1 cells implanted in rat assessed as volume of tumor necrotic zones at 2.5 mg/kg, ip administered as single dose on day 11 after inoculation followed by 300 J/cm2 irradiation after 2.5 to 3 hrs measured on day 12 post photodynamic therapy (reference value: 44 +/- 3%); assay type: functional; summary of the method: as §2
[11] = Phototoxicity against rat Sarcoma M1 cells implanted in rat assessed as mitotic index at 2.5 mg/kg, ip administered as single dose on day 11 after inoculation followed by 300 J/cm2 irradiation after 2.5 to 3 hrs measured on day 12 post photodynamic therapy (reference value: 1.9 +/- 0.2%); assay type: functional; summary of the method: as §3
[12] = tested on: Sarcoma M1; assay: Phototoxicity against rat Sarcoma M1 cells implanted in rat assessed as tumor vasculature disruption at 2.5 mg/kg, ip administered as single dose on day 11 post inoculation followed by 300 J/cm2 irradiation after 2.5 to 3 hrs measured on day 2 post photodynamic therapy by CD31 dependent immunoimgaing; assay type: functional, organism-based
[13] = Drug uptake in tumor of F1 mouse implanted with mouse S37 cells assessed as normalized fluorescence units at 2.5 mg/kg, iv measured after 15 mins in presence of He-Ne laser radiation by local fluorescence spectroscopic analysis; assay type: ADME, organism-based, Neoplasm; conditions: in vivo, 0.25 h
Summary of the method: (§4)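 S37 sarcoma-bearing immunocompetent F1 mice (18−22 g) given PS 2.5 mg/kg iv. Animals sacrificed at 0.25, 0.5, 2, 4 and 24 h, with three animals per time point. Skin, tumor and organ samples were read ex vivo by contact local fluorescence spectroscopy under He−Ne 632.8 nm excitation. Integrated 640−900 nm emission was normalized to the backscattered laser signal to give FN.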

[14] = Drug uptake in skin tumor of F1 mouse implanted with mouse S37 cells assessed as normalized fluorescence at 2.5 mg/kg, iv measured after 15 mins post injection in presence of He-Ne laser radiation by local fluorescence spectroscopic analysis; assay type: ADME, organism-based; conditions: in vivo, 0.25 h; summary of the method: as §4
[15] = Drug uptake in spleen tumor of F1 mouse implanted with mouse S37 cells assessed as normalized fluorescence at 2.5 mg/kg, iv measured after 24 hrs post injection in presence of He-Ne laser radiation by local fluorescence spectroscopic analysis; assay type: ADME, organism-based; conditions: in vivo
Summary of the method: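 Single iv dose of 2.5 mg/kg given to F1 mice bearing S37 sarcoma. Skin, muscle, liver, kidney, spleen and tumor taken from three animals each at 0.25, 0.5, 2, 4 and 24 h and read ex vivo by contact local fluorescence spectroscopy. He–Ne 632.8 nm excitation; 640–900 nm integral normalized to backscattered laser signal (FN).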

[16] = Phototoxicity against mouse S37 cells implanted in F1 mouse assessed as tumor growth inhibition at 2.5 mg/kg, iv preincubated for 15 mins with subsequent 150 J/cm2 irradiation measured on day 8 post irradiation relative to control; assay type: functional; conditions: S37, light or radiation study, read-out: TGI; summary of the method: as §1
[17] = Phototoxicity against mouse S37 cells implanted in F1 mouse assessed as tumor growth inhibition at 2.5 mg/kg, iv preincubated for 15 mins with subsequent 150 J/cm2 irradiation measured on day 20 post irradiation relative to control; assay type: functional; conditions: S37, light or radiation study, read-out: TGI; summary of the method: as §1
[18] = Phototoxicity against mouse S37 cells implanted in F1 mouse assessed as tumor growth inhibition at 5 mg/kg, iv preincubated for 15 mins with subsequent 150 J/cm2 irradiation measured on day 18 post irradiation relative to control; assay type: functional; conditions: S37, light or radiation study, read-out: TGI; summary of the method: as §1
[19] = Phototoxicity against mouse S37 cells implanted in F1 mouse assessed as tumor growth inhibition at 5 mg/kg, iv preincubated for 15 mins with subsequent 150 J/cm2 irradiation measured on day 20 post irradiation relative to control; assay type: functional; conditions: S37, light or radiation study, read-out: TGI; summary of the method: as §1

Compound | inhibition in vivo at 5 mg/kg [1] [%] | inhibition in vivo at 5 mg/kg [2] [%] | inhibition in vivo at 5 mg/kg [3] [%] | inhibition in vivo at 5 mg/kg [4] [%] | Activity [5] [%] | Activity [6] [%] | Activity [7] [%] | Activity [8] [%] | Activity [9] [mm3] | Activity [10] [%] | Activity [11] [%] | Activity [12] | Flu intensity [13] [RU] | Flu intensity [14] [RU] | Drug uptake [15] | inhibition in vivo at 2.5 mg/kg [16] [%] | inhibition in vivo at 2.5 mg/kg [17] [%] | inhibition in vivo at 5 mg/kg [18] [%] | inhibition in vivo at 5 mg/kg [19] [%]
CCCO/N=C(\C)c1c(C)c2cc3nc(c4c5[nH]c(cc6nc(cc1[nH]2)[C@@H](C)[C@@H]6CC)c(C)c5C(=O)N(OCCC)C4=O)[C@H](CCC(=O)NCCSSCCNC(=O)CC[C@@H]1c2nc(cc4[nH]c(cc5nc(cc6[nH]c7c2C(=O)N(OCCC)C(=O)c7c6C)[C@H](CC)[C@H]5C)c(/C(C)=N/OCCC)c4C)[C@H]1C)[C@H]3C | 100 | 100 | 100 | 100 | 60 | 1.2 | 0.39 | 38 | 0.44 | 71 | 1.78 | Active |  |  |  |  |  |  | 
CCCO/N=C(\C)c1c(C)c2cc3nc(c4c5[nH]c(cc6nc(cc1[nH]2)[C@H](C)[C@H]6CC)c(C)c5C(=O)N(OCCC)C4=O)[C@@H](CCC(=O)OC)[C@@H]3C |  |  |  |  |  |  |  |  |  |  |  |  | 4.4 | 2.2 | Active | 100 | 100 | 100 | 100

— ChEMBL document CHEMBL4024769, “Synthesis and Investigation of Photophysical and Biological Properties of Novel S-Containing Bacteriopurpurinimides” (J Med Chem, 2017)
